Measured values published in publication PMC11585990 (Drug Design, Development and Therapy, 2024).

What was measured:
HDAC2 = HDAC2 (Homo sapiens, UniProt Q92769); test: In vitro HDAC2 inhibition assay; assay type: biochemical; details: recombinant human HDAC2, Boc-Lys(acetyl)-AMC
ATM = ATM (Homo sapiens, UniProt Q13315); test: In vitro ATM inhibition assay; assay type: biochemical; details: recombinant human ATM, p53 substrate, HTRF
[1] = In vivo antitumor assay, body weight of mice; parameters: species or system nu/nu mice; details: NTERA-2 cL.D1 xenograft, nude mice, 10 mg/kg daily intraperitoneal, 15 days
Procedure, shortened: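 Male nu/nu mice aged 4–6 weeks received subcutaneous NTERA-2 cL.D1 cells (1×10⁷ in PBS). Once tumors reached 90–120 mm³, mice were randomized into four groups: vehicle, two reference inhibitors, or test compound, each at 10 mg/kg by daily intraperitoneal injection. Body weight and caliper tumor volume were recorded every 3 days for 15 days. n = 6 per group; mean ± SD.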

ATM, sequence (Q13315 whole entry): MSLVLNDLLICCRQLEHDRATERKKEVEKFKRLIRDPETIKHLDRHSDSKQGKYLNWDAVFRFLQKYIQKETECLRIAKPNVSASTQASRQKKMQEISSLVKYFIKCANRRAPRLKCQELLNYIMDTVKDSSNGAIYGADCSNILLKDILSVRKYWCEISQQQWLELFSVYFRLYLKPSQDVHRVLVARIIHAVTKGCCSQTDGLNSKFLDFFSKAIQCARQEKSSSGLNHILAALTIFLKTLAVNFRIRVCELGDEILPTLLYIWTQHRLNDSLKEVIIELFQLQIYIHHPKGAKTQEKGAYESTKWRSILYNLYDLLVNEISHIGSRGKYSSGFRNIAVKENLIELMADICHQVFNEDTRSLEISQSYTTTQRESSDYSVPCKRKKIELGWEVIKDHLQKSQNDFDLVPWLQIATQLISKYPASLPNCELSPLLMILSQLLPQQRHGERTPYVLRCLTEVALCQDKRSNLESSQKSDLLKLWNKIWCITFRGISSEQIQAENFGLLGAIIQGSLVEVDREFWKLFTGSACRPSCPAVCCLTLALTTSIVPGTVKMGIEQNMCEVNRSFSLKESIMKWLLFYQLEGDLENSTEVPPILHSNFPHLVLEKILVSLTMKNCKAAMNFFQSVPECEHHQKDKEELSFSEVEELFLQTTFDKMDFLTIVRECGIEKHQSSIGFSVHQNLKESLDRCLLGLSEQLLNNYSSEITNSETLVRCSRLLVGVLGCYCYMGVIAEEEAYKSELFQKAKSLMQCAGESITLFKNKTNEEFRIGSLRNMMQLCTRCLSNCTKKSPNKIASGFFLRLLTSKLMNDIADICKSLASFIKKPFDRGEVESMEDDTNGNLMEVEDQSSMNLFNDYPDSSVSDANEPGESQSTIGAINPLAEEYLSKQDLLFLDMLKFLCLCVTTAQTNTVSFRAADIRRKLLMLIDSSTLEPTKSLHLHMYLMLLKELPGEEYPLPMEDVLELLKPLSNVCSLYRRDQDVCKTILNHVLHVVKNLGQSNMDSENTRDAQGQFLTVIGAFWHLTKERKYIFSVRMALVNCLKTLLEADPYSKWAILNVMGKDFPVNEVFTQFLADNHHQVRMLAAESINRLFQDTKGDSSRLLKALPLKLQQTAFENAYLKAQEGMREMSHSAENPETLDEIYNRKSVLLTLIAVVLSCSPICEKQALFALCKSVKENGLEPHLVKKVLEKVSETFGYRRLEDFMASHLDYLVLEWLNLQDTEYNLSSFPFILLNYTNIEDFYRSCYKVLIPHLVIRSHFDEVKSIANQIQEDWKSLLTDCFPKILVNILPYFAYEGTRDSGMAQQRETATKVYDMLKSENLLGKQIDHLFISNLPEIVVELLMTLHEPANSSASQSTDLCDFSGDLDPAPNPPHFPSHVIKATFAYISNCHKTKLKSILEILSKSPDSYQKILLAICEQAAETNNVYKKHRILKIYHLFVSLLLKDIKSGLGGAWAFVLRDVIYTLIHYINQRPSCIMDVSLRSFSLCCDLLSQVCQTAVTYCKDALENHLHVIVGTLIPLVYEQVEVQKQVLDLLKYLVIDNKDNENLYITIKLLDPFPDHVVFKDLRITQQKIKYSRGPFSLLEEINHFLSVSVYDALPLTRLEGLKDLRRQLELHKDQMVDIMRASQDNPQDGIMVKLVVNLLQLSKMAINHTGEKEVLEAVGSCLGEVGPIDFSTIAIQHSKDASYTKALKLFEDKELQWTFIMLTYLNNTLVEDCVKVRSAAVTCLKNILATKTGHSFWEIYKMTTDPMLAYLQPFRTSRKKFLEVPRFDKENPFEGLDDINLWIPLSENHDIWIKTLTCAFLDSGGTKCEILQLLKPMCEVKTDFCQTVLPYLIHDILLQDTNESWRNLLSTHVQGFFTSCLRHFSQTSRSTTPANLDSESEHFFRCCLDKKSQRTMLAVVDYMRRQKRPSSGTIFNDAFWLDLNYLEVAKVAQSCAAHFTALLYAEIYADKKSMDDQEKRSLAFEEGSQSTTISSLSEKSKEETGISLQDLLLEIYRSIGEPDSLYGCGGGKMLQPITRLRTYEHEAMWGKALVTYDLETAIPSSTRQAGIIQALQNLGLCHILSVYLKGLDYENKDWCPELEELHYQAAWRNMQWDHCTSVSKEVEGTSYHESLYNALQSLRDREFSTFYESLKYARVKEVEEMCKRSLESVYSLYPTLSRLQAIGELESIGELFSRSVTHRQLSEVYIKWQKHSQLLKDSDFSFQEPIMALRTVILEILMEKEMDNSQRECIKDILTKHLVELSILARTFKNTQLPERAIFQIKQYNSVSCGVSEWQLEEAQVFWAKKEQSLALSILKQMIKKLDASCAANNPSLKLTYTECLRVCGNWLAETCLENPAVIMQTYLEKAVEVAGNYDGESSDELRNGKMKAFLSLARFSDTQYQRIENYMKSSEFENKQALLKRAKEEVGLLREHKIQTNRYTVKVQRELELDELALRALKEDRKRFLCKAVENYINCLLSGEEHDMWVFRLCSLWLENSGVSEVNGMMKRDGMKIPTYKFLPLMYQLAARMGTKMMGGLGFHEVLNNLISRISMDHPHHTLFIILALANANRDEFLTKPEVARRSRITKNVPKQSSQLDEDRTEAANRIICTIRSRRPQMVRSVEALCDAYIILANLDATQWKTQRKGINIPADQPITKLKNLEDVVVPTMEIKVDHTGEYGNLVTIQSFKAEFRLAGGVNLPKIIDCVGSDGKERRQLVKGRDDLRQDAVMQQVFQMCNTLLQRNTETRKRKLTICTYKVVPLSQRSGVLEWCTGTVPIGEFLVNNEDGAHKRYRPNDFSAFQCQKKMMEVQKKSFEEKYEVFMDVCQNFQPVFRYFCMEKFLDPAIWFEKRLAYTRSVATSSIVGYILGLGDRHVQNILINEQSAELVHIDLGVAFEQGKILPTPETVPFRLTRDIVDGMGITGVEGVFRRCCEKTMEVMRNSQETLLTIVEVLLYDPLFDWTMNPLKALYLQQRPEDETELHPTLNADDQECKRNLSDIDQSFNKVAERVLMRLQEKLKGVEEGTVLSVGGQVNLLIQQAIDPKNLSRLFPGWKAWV
HDAC2, sequence (Q92769 whole entry): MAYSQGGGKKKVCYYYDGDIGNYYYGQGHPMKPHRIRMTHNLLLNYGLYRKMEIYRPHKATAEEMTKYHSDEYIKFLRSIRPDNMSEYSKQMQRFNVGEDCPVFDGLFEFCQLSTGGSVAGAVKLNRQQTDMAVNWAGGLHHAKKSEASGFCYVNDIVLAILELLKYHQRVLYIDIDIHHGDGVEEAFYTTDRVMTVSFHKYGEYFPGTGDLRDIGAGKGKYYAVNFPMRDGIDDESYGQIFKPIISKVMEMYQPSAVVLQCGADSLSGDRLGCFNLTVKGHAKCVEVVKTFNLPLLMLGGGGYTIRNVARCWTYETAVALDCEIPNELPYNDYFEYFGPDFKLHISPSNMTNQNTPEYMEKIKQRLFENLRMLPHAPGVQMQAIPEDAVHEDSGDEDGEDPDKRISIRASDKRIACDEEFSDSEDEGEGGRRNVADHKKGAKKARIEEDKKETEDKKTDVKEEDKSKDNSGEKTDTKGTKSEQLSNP

Structure (SMILES)	HDAC2 (IC50, nM) (HDAC2)	HDAC2 (IC50, nM) (HDAC2; listed as lartesertib)	ATM (IC50, nM) (ATM)	ATM (IC50, nM) (ATM; listed as vorinostat)	body weight of mice [1]
COc1cc2ncc3c(c2cc1-c1cn(C)nc1C)n(-c1c(F)cncc1OC)c(=O)n3C [Lartesertib]	no inhibition	no inhibitory effect	–	–	–
O=C(CCCCCCC(=O)Nc1ccccc1)NO [Vorinostat]	–	–	no inhibition	did not affect	slight decrease
